ChEMBL document CHEMBL1275313, “Synthesis and biological evaluation of novel 10-benzyl-substituted 4,5-dichloro-10H-anthracen-9-ones as inhibitors of keratinocyte hyperproliferation” (Eur J Med Chem, 2010)

What was measured:
[1] = tested on: Radical scavenging activity; test: Antioxidant activity assessed as DPPH free radical scavenging activity by spectrophotometry; assay type: functional
Procedure, shortened: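 DPPH radical decrease read spectrophotometrically as absorbance at 520 nm. Percent interaction = (1 − test absorbance/control absorbance) × 100, with test means from N = 3 and control means from N = 8. EC50 is the concentration giving a 50% drop in DPPH absorbance, obtained by nonlinear regression. NDGA and α-tocopherol served as positive controls.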

[2] = tested on: HaCaT; test: Antiproliferative activity against human HaCaT cells after 48 hrs by phase contrast microscopy; assay type: functional, cell-based
Procedure, shortened: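 HaCaT human keratinocytes were grown in DMEM with 10% fetal calf serum, penicillin and streptomycin at 37 °C under 8% CO2. After 48 h of exposure, dispersed cells were counted by phase-contrast microscopy. Inhibition = (1 − test/control) × 100, with test N = 3 and control N = 6–8. Significance was tested by Student's t-test. IC50 was obtained by nonlinear regression.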

[3] = tested on: HaCaT; test: Cytotoxicity against human HaCaT cells assessed as LDH release at 2 uM after 4 hrs; assay type: cell-based
Procedure, shortened: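 HaCaT cells were exposed to test compound for 4 h at 37 °C. Extracellular LDH activity was measured by the UV method with pyruvate and NADH and expressed in mU/mL. The vehicle control was 0.2% DMSO in culture medium, and Brij 35 with ultrasound was the positive control. N = 3, SD < 10%.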

| SMILES | EC50 [1] [µM] | IC50 [2] [µM] | Activity [3] [mU/ml] |
| --- | --- | --- | --- |
| O=C1c2cccc(Cl)c2C(Cc2ccc(C(F)(F)F)cc2)c2c(Cl)cccc21 | > 50 | 25 |  |
| COc1ccc(CC2c3c(Cl)cccc3C(=O)c3cccc(Cl)c32)cc1 | > 50 | 5 | 57.6 |
| COc1ccc(CC2c3c(Cl)cccc3C(=O)c3cccc(Cl)c32)cc1OCc1ccccc1 | > 50 | > 50 |  |
| O=C1c2cccc(Cl)c2C(Cc2ccc(O)c(O)c2)c2c(Cl)cccc21 | 6.3 | 18 | 76.6 |
| COc1ccc(CC2c3c(Cl)cccc3C(=O)c3cccc(Cl)c32)cc1O | > 50 | 0.7 | 69.5 |
| COc1ccc(C2c3c(Cl)cccc3C(=O)c3cccc(Cl)c32)cc1 | > 50 | 20 |  |
| Cc1ccc(C2c3c(Cl)cccc3C(=O)c3cccc(Cl)c32)cc1 | > 50 | > 50 |  |
| O=C1c2cccc(Cl)c2C(Cc2cccc(OCc3ccccc3)c2)c2c(Cl)cccc21 | > 50 | 22 |  |
| COc1ccc(CC2c3c(Cl)cccc3C(=O)c3cccc(Cl)c32)cc1OC | > 50 | 5 | 68.4 |
| O=C1c2cccc(Cl)c2C(Cc2ccc(OCc3ccccc3)cc2)c2c(Cl)cccc21 | > 50 | 36 |  |
| COc1ccc(OC)c(CC2c3c(Cl)cccc3C(=O)c3cccc(Cl)c32)c1 | > 50 | 3.8 | 60.6 |
| COc1cccc(CC2c3c(Cl)cccc3C(=O)c3cccc(Cl)c32)c1 | > 50 | 2 | 65 |
| O=C1c2cccc(Cl)c2C(Cc2ccc(OCc3ccccc3)c(OCc3ccccc3)c2)c2c(Cl)cccc21 | > 50 | > 50 |  |
| COc1cc(CC2c3c(Cl)cccc3C(=O)c3cccc(Cl)c32)cc(OC)c1OC | > 50 | > 50 |  |
| O=C1c2c(O)cccc2Cc2cccc(O)c21 [ANTHRALIN] | 16.7 |  | 122.8 |
| COc1cc(CC2c3c(Cl)cccc3C(=O)c3cccc(Cl)c32)cc(OC)c1 | > 50 | 24 |  |
| O=C1c2cccc(Cl)c2C(c2ccccc2)c2c(Cl)cccc21 | > 50 | > 50 |  |
| O=C1c2cccc(Cl)c2Cc2c(Cl)cccc21 | 29.5 |  | 64.4 |

More lines, main results first:

| EC50 [1] [µM] | SMILES | IC50 [2] [µM] | Activity [3] [mU/ml] |
| --- | --- | --- | --- |
| > 50 | O=C1c2cccc(Cl)c2C(Cc2ccccc2Cl)c2c(Cl)cccc21 | 30 |  |
| > 50 | O=C1c2cccc(Cl)c2C(Cc2ccc(O)cc2)c2c(Cl)cccc21 | 19 |  |
| > 50 | O=C1c2cccc(Cl)c2C(Cc2ccccc2)c2c(Cl)cccc21 | 4.3 | 69.6 |
| > 50 | O=C1c2cccc(Cl)c2C(Cc2cccc([N+](=O)[O-])c2)c2c(Cl)cccc21 | 5 | 69.9 |
| > 50 | O=C1c2cccc(Cl)c2C(Cc2ccc([N+](=O)[O-])cc2)c2c(Cl)cccc21 | > 50 |  |
| > 50 | O=C1c2cccc(Cl)c2C(Cc2ccc(Cl)cc2)c2c(Cl)cccc21 | 36 |  |
| > 50 | O=C1c2cccc(Cl)c2C(Cc2ccccc2[N+](=O)[O-])c2c(Cl)cccc21 | > 50 |  |
| > 50 | O=C1c2cccc(Cl)c2C(Cc2cccc(O)c2)c2c(Cl)cccc21 | 15 |  |
| > 50 | Cc1ccc(CC2c3c(Cl)cccc3C(=O)c3cccc(Cl)c32)cc1 | 44 |  |
| > 50 | O=C1c2cccc(Cl)c2C(Cc2ccc([N+](=O)[O-])cc2[N+](=O)[O-])c2c(Cl)cccc21 | 17 |  |
| > 50 | COc1ccccc1CC1c2c(Cl)cccc2C(=O)c2cccc(Cl)c21 | > 50 |  |
